From ChEMBL document CHEMBL5257036, “Benzophenone-nucleoside derivatives as telomerase inhibitors: Design, synthesis and anticancer evaluation in vitro and in vivo” (Eur J Med Chem, 2016)
Calls of active or inactive are those of the source. The rule behind the calls is not given here.

How the values were obtained:
SGC-7901 [1] = assay: Induction of cell cycle arrest in human SGC-7901 cells assessed as accumulation in G2 phase at 2 uM incubated for 48 hrs by PI staining based flow cytometry analysis (reference value: 24.6%); format: functional
SGC-7901 [2] = assay: Induction of cell cycle arrest in human SGC-7901 cells assessed as accumulation in G1 phase at 2 uM incubated for 48 hrs by PI staining based flow cytometry analysis (reference value: 38.1%); format: functional
SGC-7901 [3] = assay: Induction of cell cycle arrest in human SGC-7901 cells assessed as accumulation in S phase at 1 uM incubated for 48 hrs by PI staining based flow cytometry analysis (reference value: 37.4%); format: functional
SGC-7901 [4] = assay: Induction of cell cycle arrest in human SGC-7901 cells assessed as accumulation in G2 phase at 1 uM incubated for 48 hrs by PI staining based flow cytometry analysis (reference value: 24.6%); format: functional
SGC-7901 [5] = assay: Induction of cell cycle arrest in human SGC-7901 cells assessed as accumulation in G1 phase at 1 uM incubated for 48 hrs by PI staining based flow cytometry analysis (reference value: 38.1%); format: functional
HeLa = assay: Antiproliferative activity against human HeLa cells measured after 48 hrs by MTT assay; format: functional, cell-based
Outline: (§1)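 Cells grown to log phase in RPMI 1640 with 10% FBS, seeded at 3 × 10⁴ cells/mL, and preincubated 24 h at 37 °C, 5% CO₂. Compounds were added at pre-set concentrations to 6 wells each, with doxorubicin as reference, and exposed for 48 h. MTT was then added and absorbance read at 570 nm.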

SMMC-7721 = assay: Antiproliferative activity against human SMMC-7721 cells measured after 48 hrs by MTT assay; format: functional, cell-based; settings: SMMC-7721, 48 h; outline: as §1
HepG2 [6] = assay: Antiproliferative activity against human HepG2 cells measured after 48 hrs by MTT assay; format: functional, cell-based; settings: HepG2, 48 h; outline: as §1
SGC-7901 [7] = assay: Induction of apoptosis in human SGC-7901 cells assessed as late apoptotic cells at 4 uM incubated for 48 hrs by Annexin V-FITC/propidium iodide staining based flow cytometry (reference value: 1.11%); format: functional
Outline: (§2)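 SGC-7901 cells treated 48 h at three concentrations; untreated cells served as control. Harvested cells were suspended in annexin-binding buffer (1 × 10⁶ cells/mL), incubated with annexin V-FITC for 15 min, then PI for 5 min at 4 °C in the dark, and analysed immediately by flow cytometry. Quadrants scored necrotic/late apoptotic, early apoptotic and normal cells. At least 3 runs.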

SGC-7901 [8] = assay: Antiproliferative activity against human SGC-7901 cells measured after 48 hrs by MTT assay; format: functional, cell-based; settings: SGC-7901, 48 h; outline: as §1
SGC-7901 [9] = assay: Induction of apoptosis in human SGC-7901 cells assessed as early apoptotic cells at 4 uM incubated for 48 hrs by Annexin V-FITC/propidium iodide staining based flow cytometry (reference value: 2.12%); format: functional; outline: as §2
SGC-7901 [10] = assay: Induction of apoptosis in human SGC-7901 cells assessed as viable cells at 4 uM incubated for 48 hrs by Annexin V-FITC/propidium iodide staining based flow cytometry (reference value: 96.7%); format: functional; settings: read-out: Activity; outline: as §2
SGC-7901 [11] = assay: Induction of apoptosis in human SGC-7901 cells assessed as necrotic cells at 2 uM incubated for 48 hrs by Annexin V-FITC/propidium iodide staining based flow cytometry (reference value: 0.067%); format: functional; outline: as §2
SGC-7901 [12] = assay: Induction of apoptosis in human SGC-7901 cells assessed as late apoptotic cells at 2 uM incubated for 48 hrs by Annexin V-FITC/propidium iodide staining based flow cytometry (reference value: 1.11%); format: functional; outline: as §2
SGC-7901 [13] = assay: Induction of apoptosis in human SGC-7901 cells assessed as early apoptotic cells at 2 uM incubated for 48 hrs by Annexin V-FITC/propidium iodide staining based flow cytometry (reference value: 2.12%); format: functional; outline: as §2
SGC-7901 [14] = assay: Induction of apoptosis in human SGC-7901 cells assessed as viable cells at 2 uM incubated for 48 hrs by Annexin V-FITC/propidium iodide staining based flow cytometry (reference value: 96.7%); format: functional; settings: read-out: Activity; outline: as §2
SGC-7901 [15] = assay: Induction of apoptosis in human SGC-7901 cells assessed as necrotic cells at 1 uM incubated for 48 hrs by Annexin V-FITC/propidium iodide staining based flow cytometry (reference value: 0.067%); format: functional; outline: as §2
SGC-7901 [16] = assay: Induction of apoptosis in human SGC-7901 cells assessed as late apoptotic cells at 1 uM incubated for 48 hrs by Annexin V-FITC/propidium iodide staining based flow cytometry (reference value: 1.11%); format: functional; outline: as §2
SGC-7901 [17] = assay: Induction of apoptosis in human SGC-7901 cells assessed as early apoptotic cells at 1 uM incubated for 48 hrs by Annexin V-FITC/propidium iodide staining based flow cytometry (reference value: 2.12%); format: functional; outline: as §2
SGC-7901 [18] = assay: Induction of apoptosis in human SGC-7901 cells assessed as viable cells at 1 uM incubated for 48 hrs by Annexin V-FITC/propidium iodide staining based flow cytometry (reference value: 96.7%); format: functional; settings: read-out: Activity; outline: as §2
SGC-7901 [19] = assay: Induction of apoptosis in human SGC-7901 cells assessed as necrotic cells at 4 uM incubated for 48 hrs by Annexin V-FITC/propidium iodide staining based flow cytometry (reference value: 0.067%); format: functional; outline: as §2
SGC-7901 [20] = assay: Induction of mitochondrial membrane potential loss in human SGC-7901 cells assessed as increase in green fluorescence intensity at 1 to 4 uM incubated for 48 hrs by JC-1 staining based flow cytometry; format: functional, cell-based; settings: dose 1-4 µM
Outline: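 Gastric cancer cells seeded at 2 × 10⁵ per well and treated 48 h at […]. Cells were detached with 0.5% trypsin, stained with JC-1 for 0.5 h at 37 °C, 5% CO₂ in the dark, washed twice in JC-1 buffer, and analysed by flow cytometry. Read-out was red aggregate versus green monomer fluorescence. At least 3 runs.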

SGC-7901 [21] = assay: Induction of cell cycle arrest in human SGC-7901 cells assessed as accumulation in S phase at 2 uM incubated for 48 hrs by PI staining based flow cytometry analysis (reference value: 37.4%); format: functional
SGC-7901 [22] = assay: Induction of cell cycle arrest in human SGC-7901 cells assessed as accumulation in G1 phase at 4 uM incubated for 48 hrs by PI staining based flow cytometry analysis (reference value: 38.1%); format: functional
SGC-7901 [23] = assay: Induction of cell cycle arrest in human SGC-7901 cells assessed as accumulation in G2 phase at 4 uM incubated for 48 hrs by PI staining based flow cytometry analysis (reference value: 24.6%); format: functional
SGC-7901 [24] = assay: Induction of cell cycle arrest in human SGC-7901 cells assessed as accumulation in S phase at 4 uM incubated for 48 hrs by PI staining based flow cytometry analysis (reference value: 37.4%); format: functional
CCRF S-180 [25] = assay: Antitumor activity against mouse S180 cells allografted in Kunming mouse assessed as reduction in tumor weight at 60 mg/kg, po administered once daily for consecutive 10 days (reference value: 2.02+/-0.19g); format: functional; settings: time 10 day
Outline: (§3)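 Kunming mice (SPF, male or female, 20 ± 2 g) inoculated subcutaneously in the right front armpit with seven-day-old ascites (0.2 mL, 2 × 10⁶ cells). After 24 h, randomized into groups of 10 and weighed. Dosed by oral gavage at 60 mg/kg/day or given normal saline (10 mL/kg) once daily for ten days. Killed on day 11 and tumors weighed. Inhibition rate = (Wcontrol − Wtreated)/Wcontrol × 100%.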

HepG2 [26] = assay: Antitumor activity against human HepG2 cells xenografted in Kunming mouse assessed as reduction in tumor weight at 60 mg/kg, po administered once daily for consecutive 10 days (reference value: 2.01+/-0.09g); format: functional; settings: time 10 day; outline: as §3
CCRF S-180 [27] = assay: Antitumor activity against mouse S180 cells allografted in Kunming mouse assessed as tumor growth inhibition at 60 mg/kg, po administered once daily for consecutive 10 days; format: functional; settings: CCRF S-180, 240 h, time 10 day, read-out: TGI; outline: as §3
HepG2 [28] = assay: Antitumor activity against human HepG2 cells xenografted in Kunming mouse assessed as tumor growth inhibition at 60 mg/kg, po administered once daily for consecutive 10 days; format: functional; settings: HepG2, 240 h, time 10 day, read-out: TGI; outline: as §3
[29] = Toxicity in Kunming mouse allografted with mouse S180 cells assessed as body weight at 60 mg/kg, po administered once daily for consecutive 10 days (reference value: 19.38 to 19.99g); format: organism-based, CCRF S-180; settings: in vivo, 240 h, time 10 day; outline: as §3
[30] = Toxicity in Kunming mouse xenografted with […] cells assessed as body weight at 60 mg/kg, po administered once daily for consecutive 10 days (reference value: 19.15 to 19.87g); format: organism-based; settings: in vivo, 240 h, time 10 day; outline: as §3
[31] = biological target: T1, Telomerase reverse transcriptase (Homo sapiens, UniProt O14746); assay: Inhibition of telomerase activity in human SGC-7901 cells incubated for 24 hrs by TRAP-PCR-ELISA assay; format: cell-based
T1 sequence (O14746 whole entry): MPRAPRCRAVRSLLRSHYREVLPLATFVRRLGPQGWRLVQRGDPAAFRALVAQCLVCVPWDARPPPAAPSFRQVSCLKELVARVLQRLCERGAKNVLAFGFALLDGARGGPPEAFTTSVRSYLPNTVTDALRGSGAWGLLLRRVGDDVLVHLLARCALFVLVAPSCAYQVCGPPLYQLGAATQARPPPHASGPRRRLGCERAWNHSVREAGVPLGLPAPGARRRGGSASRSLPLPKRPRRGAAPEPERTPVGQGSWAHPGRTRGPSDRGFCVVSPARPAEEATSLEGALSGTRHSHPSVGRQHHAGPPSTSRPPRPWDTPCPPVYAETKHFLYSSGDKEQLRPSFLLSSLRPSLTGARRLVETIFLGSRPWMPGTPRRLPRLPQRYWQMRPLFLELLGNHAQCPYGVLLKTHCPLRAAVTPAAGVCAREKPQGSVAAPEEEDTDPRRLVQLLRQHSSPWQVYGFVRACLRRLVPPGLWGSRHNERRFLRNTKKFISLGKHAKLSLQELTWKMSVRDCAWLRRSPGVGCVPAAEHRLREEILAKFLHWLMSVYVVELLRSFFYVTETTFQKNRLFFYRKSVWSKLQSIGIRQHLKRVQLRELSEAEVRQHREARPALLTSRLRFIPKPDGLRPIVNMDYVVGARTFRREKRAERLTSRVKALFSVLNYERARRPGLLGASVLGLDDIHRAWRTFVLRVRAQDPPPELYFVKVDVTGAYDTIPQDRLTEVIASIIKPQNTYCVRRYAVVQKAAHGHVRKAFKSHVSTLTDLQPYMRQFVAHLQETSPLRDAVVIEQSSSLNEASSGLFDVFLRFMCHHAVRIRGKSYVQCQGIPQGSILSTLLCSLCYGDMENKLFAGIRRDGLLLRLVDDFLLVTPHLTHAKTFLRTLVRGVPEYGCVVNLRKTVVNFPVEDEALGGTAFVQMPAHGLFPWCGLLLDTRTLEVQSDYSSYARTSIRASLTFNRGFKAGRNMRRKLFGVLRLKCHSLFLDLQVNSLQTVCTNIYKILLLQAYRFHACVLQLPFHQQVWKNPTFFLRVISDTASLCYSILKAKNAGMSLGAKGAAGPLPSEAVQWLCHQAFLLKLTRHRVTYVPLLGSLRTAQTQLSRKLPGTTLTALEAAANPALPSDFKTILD
Outline: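 Extract was mixed with TRAP reaction mix, incubated 25 °C for 30 min, then 35 PCR cycles (94/50/72 °C). Products detected by anti-DIG-peroxidase ELISA at 490 nm; mean ± SD.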

[32] = biological target: T1, Telomerase reverse transcriptase; assay: Inhibition of telomerase activity in human SGC-7901 cells at 0.082 to 60 ug/mL incubated for 24 hrs by TRAP-PCR-ELISA assay; settings: dose 0.082-60 ug/mL

Compound: COc1cccc(C(=O)c2ccc(OC)c(OC(=O)CCC(=O)OC[C@@H]3C=C[C@H](n4cc(C)c(=O)[nH]c4=O)O3)c2)c1
- Activity (SGC-7901 [1]): 42.6%
- Activity (SGC-7901 [2]): 28.5%
- Activity (SGC-7901 [3]): 37.1%
- Activity (SGC-7901 [4]): 30%
- Activity (SGC-7901 [5]): 32.9%
- IC50 (HeLa): 1.58 µM
- IC50 (SMMC-7721): 0.82 µM
- IC50 (HepG2 [6]): 3.15 µM
- Activity (SGC-7901 [7]): 33.2%
- IC50 (SGC-7901 [8]): 0.77 µM
- Activity (SGC-7901 [9]): 26.4%
- viability at 4 µM (SGC-7901 [10]): 40.2%
- Activity (SGC-7901 [11]): 0.282%
- Activity (SGC-7901 [12]): 19.7%
- Activity (SGC-7901 [13]): 18.3%
- viability at 2 µM (SGC-7901 [14]): 61.8%
- Activity (SGC-7901 [15]): 0.07%
- Activity (SGC-7901 [16]): 5.96%
- Activity (SGC-7901 [17]): 7.34%
- viability at 1 µM (SGC-7901 [18]): 86.6%
- Activity (SGC-7901 [19]): 0.3%
- Activity (SGC-7901 [20]): Active
- Activity (SGC-7901 [21]): 28.9%
- Activity (SGC-7901 [22]): 15.8%
- Activity (SGC-7901 [23]): 60.9%
- Activity (SGC-7901 [24]): 23.2%
- Activity (CCRF S-180 [25]): 1.2 g
- Activity (HepG2 [26]): 1.04 g
- inhibition in vivo at 60 mg/kg (CCRF S-180 [27]): 40.6%
- inhibition in vivo at 60 mg/kg (HepG2 [28]): 48.5%
- Activity [29]: 24.25 g
- Activity [30]: 26.34 g
- IC50 [31]: 7.01 µM

Compound: COc1ccc(C(=O)c2ccc([N+](=O)[O-])cc2)cc1OCC(=O)OC[C@@H]1C=C[C@H](n2cc(C)c(=O)[nH]c2=O)O1
- IC50 (HeLa): 50.2 µM
- IC50 (SGC-7901 [8]): 48.1 µM

Compound: COc1ccc(C(=O)c2cc(Br)ccc2Cl)cc1OCC(=O)OC[C@@H]1C=C[C@H](n2cc(C)c(=O)[nH]c2=O)O1
- inhibition [32]: inactive

Compound: COc1cccc2c1C(=O)c1c(O)c3c(c(O)c1C2=O)C[C@@](O)(C(=O)CO)C[C@@H]3O[C@H]1C[C@H](N)[C@H](O)[C@H](C)O1 [DOXORUBICIN]
- IC50 (HeLa): 3.99 µM
- IC50 (SMMC-7721): 1.95 µM
- IC50 (SGC-7901 [8]): 3.41 µM

Compound: COc1ccc(C(=O)c2cccc(Cl)c2)cc1OC(=O)CCC(=O)OC[C@@H]1C=C[C@H](n2cc(C)c(=O)[nH]c2=O)O1
- IC50 (HeLa): 6.51 µM
- IC50 (SMMC-7721): 3.21 µM
- IC50 (HepG2 [6]): 11.1 µM
- IC50 (SGC-7901 [8]): 4.19 µM

Compound: COc1ccc(C(=O)c2ccc(F)cc2)cc1OCC(=O)OC[C@@H]1C=C[C@H](n2cc(C)c(=O)[nH]c2=O)O1
- IC50 (HeLa): 36.3 µM
- IC50 (SMMC-7721): 40.3 µM
- IC50 (HepG2 [6]): 38 µM
- IC50 (SGC-7901 [8]): 29.1 µM

Compound: COc1ccc(C(=O)c2ccc(F)cc2)cc1OC(=O)CCC(=O)OC[C@@H]1C=C[C@H](n2cc(C)c(=O)[nH]c2=O)O1
- IC50 (HeLa): 17.8 µM
- IC50 (SMMC-7721): 22.6 µM
- IC50 (HepG2 [6]): 20.3 µM
- IC50 (SGC-7901 [8]): 8.25 µM
